A word on the IC50: it is the concentration at which inhibition is half-maximal.

Calls of active or inactive are those of the source. The rule behind the calls is not given here.

This note sets out measurements from ChEMBL document CHEMBL4732206, “Novel diaryl-2H-azirines: Antitumor hybrids for dual-targeting tubulin and DNA” (Eur J Med Chem, 2021).

Experiment [1] has as its system HeLa. In words: Induction of apoptosis in human HeLa cells assessed as early apoptotic cells at 4 uM incubated for 48 hrs by annexin-V-FITC and PI staining based flow cytometry analysis (reference value: 2.25 %). Format: functional. Background: A flow cytometer gives signals particle by particle.
Experiment [2] concerns HeLa. In words: Induction of cell cycle arrest in human HeLa cells assessed as increase in accumulation of cells at G2/M phase incubated for 24 hrs by PI staining based flow cytometry analysis. Format: functional. The following applies: dose 0.4-3.2 µM. The gist of the method:
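HeLa cells were grown for 24 h, then treated with graded concentrations or DMSO for 24 h. Cells were fixed in 75% ethanol at −20 °C overnight, treated with RNase A and stained with PI in PBS in the dark at room temperature. DNA content was measured by flow cytometry.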

Experiment [3] deals with Jurkat. In words: Induction of DNA damage in human Jurkat cells assessed as increase in tail moment at 100 to 400 nM incubated for 48 hrs by comet assay. Format: functional, cell-based. Particulars: dose 100-400 nM. The gist of the method:
(§1)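 Jurkat cells were exposed to graded concentrations, MMC 200 nM positive control or DMSO for 48 h at 37 °C, with work done in darkness. Cells were embedded in LM agarose on comet slides and lysed for 2 h at 4 °C. Slides were unwound in 1 mM EDTA/200 mM NaOH for 30 min, electrophoresed at 25 V for 15 min, stained with ethidium bromide and imaged by fluorescence microscopy. Tail moment was scored.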

For experiment [4], the system named is HeLa. In words: Induction of apoptosis in human HeLa cells assessed as late apoptotic cells at 8 uM incubated for 48 hrs by annexin-V-FITC and PI staining based flow cytometry analysis (reference value: 0.23 %). Format: functional.
Experiment [5] relates to Jurkat. In words: Induction of DNA damage in human Jurkat cells at 100 to 400 nM incubated for 48 hrs by EB staining based analysis. Format: functional, cell-based. The following applies: dose 100-400 nM. The gist of the method:
as §1

For experiment [6], the system named is HeLa. In words: Antiproliferative activity against human HeLa cells assessed as reduction in cell viability incubated for 48 hrs by MTT assay. Format: functional, cell-based. The gist of the method:
(§2)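 Cells were grown in DMEM with 10% FBS and penicillin/streptomycin at 37 °C and 5% CO2. They were seeded for 24 h, then treated with graded concentrations for 48 h. MTT (5 mg/mL) was added for a further 4 h at 37 °C. Formazan was dissolved in DMSO and absorbance read at 570 nm. IC50 was taken from the concentration-response curve.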
(In general: Tetrazolium assays rely on reduction of a dye to a coloured formazan, in cell work by metabolically active cells.)

Experiment [7] relates to HeLa. In words: Induction of apoptosis in human HeLa cells assessed as upregulation of PARP cleavage by Western blot analysis. Format: functional, cell-based. Particulars: dose 2-8 µM. Summed up:
(§3)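 HeLa cells were treated with graded concentrations or DMSO, washed in PBS and lysed. Protein was measured by BCA, separated by SDS-PAGE and transferred to PVDF. Membranes were blocked in 5% BSA/TBST, incubated with primary antibodies overnight at 4 °C, then with HRP secondary antibodies. Bands were detected by chemiluminescence.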

For experiment [8], the system named is HeLa. In words: Induction of cell cycle arrest in human HeLa cells assessed as upregulation of p-histone-H3 protein expression at 0.8 to 3.2 uM by Western blot analysis. Format: functional, cell-based. The following applies: dose 0.8-3.2 µM. The gist of the method:
as §3
In general terms: Immunoblotting shows a protein as a band on a membrane.

The test system of experiment [9] is HeLa. The experiment in a line: Induction of apoptosis in human HeLa cells assessed as necrotic cells at 2 uM incubated for 48 hrs by annexin-V-FITC and PI staining based flow cytometry analysis (reference value: 0.18 %). Format: functional.
For experiment [10], the system named is HUVEC. The experiment in a line: Antiangiogenic activity in HUVEC assessed as disruption of capillary structure incubated for 12 hrs by matrigel-based microscopic analysis. Format: functional, cell-based. Particulars: Homo sapiens, dose 75-150 nM. The gist of the method: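 Matrigel polymerized at 37 °C for 2 h, then HUVECs in DMEM were seeded on it. Cells were treated with a range of compound concentrations or DMSO vehicle for 12 h at 37 °C. Capillary-like tubes were photographed through an inverted microscope.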

Experiment [11] deals with Jurkat. The experiment in a line: Induction of DNA damage in human Jurkat cells assessed as upregulation of Bax protein expression incubated for 48 hrs by Western blot analysis. Format: functional, cell-based. The following applies: dose 2-8 µM.
The test system of experiment [12] is A2780. In words: Antiproliferative activity against human A2780 cells assessed as reduction in cell viability incubated for 48 hrs by MTT assay. The following applies: A2780, 48 h. Format: functional, cell-based. Summed up: as §2
The test system of experiment [13] is A549. In words: Antiproliferative activity against human A549 cells assessed as reduction in cell viability incubated for 48 hrs by MTT assay. Format: functional, cell-based. Particulars: A549, 48 h. The gist of the method:
as §2

The test system of experiment [14] is HeLa. The experiment in a line: Inhibition of colony formation in human HeLa cells incubated for 48 hrs followed by replacement with fresh medium and further incubation for 7 to 10 days by gentian violet staining based assay. Format: functional, cell-based. Particulars: dose 0.5-8 µM. Summed up: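 HeLa cells in six-well plates were grown for 24 h at 37 °C, then treated with graded concentrations or DMSO for 48 h. Medium was replaced with fresh medium for a further 7–10 days. Colonies were stained with gentian violet for 30 min, washed with PBS and counted relative to control.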

Experiment [15] concerns HeLa. The experiment in a line: Induction of apoptosis in human HeLa cells assessed as viable cells at 1 uM incubated for 48 hrs by annexin-V-FITC and PI staining based flow cytometry analysis (reference value: 97.34 %). Format: functional. The following applies: read-out: Activity.
Experiment [16] deals with HeLa. The experiment in a line: Induction of apoptosis in human HeLa cells assessed as early apoptotic cells at 2 uM incubated for 48 hrs by annexin-V-FITC and PI staining based flow cytometry analysis (reference value: 2.25 %). Format: functional.

As for `COc1ccc(C2N=C2c2cc(OC)c(OC)c(OC)c2)cc1F` (stereo unspecified), the Activity in experiment [1] was 28.43%; in [2], “Dose-dependent effect”; in experiment [4], 7.79%; in experiment [7], “Dose-dependent effect”; in [9], 0.65%; in [10], “Dose-dependent effect”. Moreover, the Activity entry is “Dose-dependent effect” in experiment [11] and 18.98% in experiment [16]. In addition, the result in experiment [3], in experiment [5] and in experiment [8] was Active. Besides, the IC50 in experiment [6] was determined as 870 nM; in [12], 160 nM; in experiment [13], 1190 nM. The inhibition result in experiment [14] is “Dose-dependent effect”. Moreover, in experiment [15], the viability at 1 µM is 95.5%.
